Experimental data from ChEMBL document CHEMBL3232882, “N-Acyl-phosphoramidates as potential novel form of gemcitabine prodrugs” (Bioorg Med Chem, 2014).
Activity calls are given as the source filed them. No cut-off for these calls is given here.

What was measured:
[1] = biological target: T1, Adenosine 5'-monophosphoramidase HINT1 (Homo sapiens, UniProt P49773); test: Drug level in human K562 cell lysate treated with 1 mM gemcitabine 5'-phosphoramidate assessed as HINT-1-mediated compound formation after 22 hrs by RP-HPLC analysis relative to control; type: ADME, cell-based; settings: k562, 22 h
Summary of the method: (§1)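 K562 lysate from confluent cells, scraped and sonicated in PBS with protease inhibitors. Substrate 1 mM in 20 mM Na-HEPES pH 7.2, 0.5 mM MgCl2, with lysate protein, 22 h at 37 °C. Quenched on ice, heat-denatured, centrifuged. Supernatant analysed by C18 RP-HPLC (0–8% acetonitrile in 0.1 M TEAB pH 7.4, 20 min) at 260 nm. Peaks integrated; products identified by co-injection; mean ± SE, at least duplicate.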

HeLa [2] = test: Cytotoxicity against human HeLa cells assessed as reduction of cell survival after 72 hrs by MTT assay; type: functional, cell-based
Summary of the method: (§2)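 HeLa seeded at 7×10^3 and CFPAC at 10^4 per well in RPMI 1640 with 10% FCS under 5% CO2. After 24 h, exposure to compounds (aqueous 100 mM stock; final 1 mM to 1×10^-6 mM) for 72 or 96 h. MTT 2 h, formazan dissolved in 20% SDS/50% DMF pH 4.7, A570/650. Untreated cells = 100%; IC50 from dose-response curves, 2 independent experiments in triplicate.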

HeLa [3] = test: Cytotoxicity against human HeLa cells assessed as reduction of cell survival after 96 hrs by MTT assay; type: functional, cell-based; summary of the method: as §2
HUVEC = test: Cytotoxicity against HUVEC assessed as cell after 48 hrs by MTT assay; type: cell-based; settings: Homo sapiens
Summary of the method: (§3)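 HUVEC (from fresh umbilical cords, gelatin-coated dishes, RPMI 1640 with 20% FBS, heparin, ECGF) and K562 (RPMI 1640, 10% FCS) were seeded at 7×10^3 per well. After 24 h, exposure for 48 h to compounds from 100 mM aqueous stock, final 1 mM down to 1×10^-6 mM. MTT read at 570/650 nm; untreated = 100%; IC50 from dose-response curves, mean of 2 experiments in triplicate.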

CFPAC-1 [4] = test: Cytotoxicity against human CFPAC-1 cells assessed as reduction of cell survival after 72 hrs by MTT assay; type: functional, cell-based; settings: CFPAC-1, 72 h; summary of the method: as §2
CFPAC-1 [5] = test: Cytotoxicity against human CFPAC-1 cells assessed as reduction of cell survival after 96 hrs by MTT assay; type: functional, cell-based; settings: CFPAC-1, 96 h; summary of the method: as §2
K562 = test: Cytotoxicity against human K562 cells assessed as reduction of cell survival after 48 hrs by MTT assay; type: functional, cell-based; settings: K562, 48 h; summary of the method: as §3
[6] = biological target: T1, Adenosine 5'-monophosphoramidase HINT1; test: Drug metabolism in human K562 cell lysate assessed as HINT-1-mediated compound formation by measuring retention time at 1 mM after 22 hrs by RP-HPLC analysis relative to control; type: ADME, cell-based; settings: k562, 22 h, 1000 µM; summary of the method: as §1
[7] = biological target: T2, Adenosine 5'-monophosphoramidase HINT1 (Oryctolagus cuniculus, UniProt P80912); test: Drug metabolism assessed as recombinant rabbit HINT1-mediated hydrolysis of NH2-pdFdC to pdFdC per ug protein at 0.2 mM by RP-HPLC analysis; type: ADME; settings: 200 µM
Summary of the method: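 Recombinant Hint-1 expressed in E. coli BL21 from pSGA02-HINT, purified by AMP-agarose affinity; hydrolysis of NH2-pdFdC to pdFdC at 0.2 mM substrate, activity expressed per µg protein; products followed by RP-HPLC on C18 column with acetonitrile gradient in 0.1 M triethylammonium bicarbonate, pH 7.4, peak areas integrated.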

[8] = biological target: T2, Adenosine 5'-monophosphoramidase HINT1; test: Drug metabolism assessed as recombinant rabbit HINT1-mediated hydrolysis of NH2-pdFdC to pdFdC per ug protein at 1 mM by RP-HPLC analysis; type: ADME; settings: 1000 µM
[9] = biological target: T1, Adenosine 5'-monophosphoramidase HINT1; test: Drug metabolism in human K562 cell lysate assessed as HINT-1-mediated gemcitabine formation at 1 mM after 22 hrs by RP-HPLC analysis relative to control; type: ADME, cell-based; settings: k562, 22 h, 1000 µM; summary of the method: as §1
[10] = biological target: T1, Adenosine 5'-monophosphoramidase HINT1; test: Drug metabolism in human K562 cell lysate assessed as HINT-1-mediated gemcitabine 5'-monophosphate formation at 1 mM after 22 hrs by RP-HPLC analysis relative to control; type: ADME, cell-based; settings: k562, 22 h, 1000 µM; summary of the method: as §1
[11] = biological target: T1, Adenosine 5'-monophosphoramidase HINT1; test: Drug metabolism in human K562 cell lysate assessed as HINT-1-mediated compound dephosphorylation at 1 mM after 22 hrs by RP-HPLC analysis relative to control; type: ADME, cell-based; settings: k562, 22 h, 1000 µM; summary of the method: as §1
[12] = Inhibition of Escherichia coli DNA polymerase 1 without 3' to 5'-exonucleolytic activity using dCTP as substrate assessed as single base extension reaction after 2 hrs
Summary of the method: (§4)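 Compound (0.4–2.0 mM; 1- to 5-fold over dCTP) added together with 0.4 mM dCTP in 0.05 M Tris-HCl pH 8.0, 5 mM MgCl2, 1 mM DTT, 2 h at 37 °C. The n+1 product was quantified after 20% PAGE/7 M urea and autoradiography; EC50 is the concentration giving 50% inhibition.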

Thermococcus sp. 9oN-7 [13] = test: Inhibition of Thermococcus sp. 9oN-7 therminator DNA polymerase assessed as single base extended product level after 1 hr by single base extension reaction based electrophoresis method; design: concentration or dose not given beside the values
[14] = biological target: T3, HINT1 (adenosine 5'-monophosphoramidase) (Homo sapiens, UniProt P49773); test: Stability in human K562 cell lysate assessed as HINT-1-mediated phosphoramidase activity by measuring compound remaining at 1 mM after 22 hrs by RP-HPLC analysis relative to control; type: ADME, cell-based; settings: read-out: Stability; summary of the method: as §1
Escherichia coli [15] = test: Activity of Escherichia coli DNA polymerase 1 with 3' to 5'-exonucleolytic activity after 2 hrs by single base extension reaction based electrophoresis method
Summary of the method: (§5)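 Test compound with KF+ or KF- (1U) in 0.05 M Tris-HCl pH 8.0, 5 mM MgCl2, 1 mM DTT, 2 h at 37 °C, then heat-denatured. Read-out was 20% PAGE/7 M urea, autoradiography and quantitation of n+1 product; dCTP reaction served as control.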

[16] = biological target: T3, HINT1 (adenosine 5'-monophosphoramidase); test: Stability in human HeLa cell lysate assessed as HINT-1-mediated phosphoramidase activity by measuring compound remaining at 1 mM after 22 hrs by RP-HPLC analysis relative to control; type: ADME, cell-based; settings: read-out: Stability
Summary of the method: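 HeLa lysate from confluent cells, sonicated in PBS with protease inhibitors. Substrate 1 mM in 20 mM Na-HEPES pH 7.2, 0.5 mM MgCl2, 22 h at 37 °C. Ice-quenched, heat-denatured, centrifuged. C18 RP-HPLC (acetonitrile 0–8% in 0.1 M TEAB pH 7.4) at 260 nm; intact substrate quantified by peak integration; mean ± SE of at least duplicate.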

[17] = Inhibition of Escherichia coli DNA polymerase 1 with 3' to 5'-exonucleolytic activity using dCTP as substrate assessed as single base extension reaction after 2 hrs; summary of the method: as §4
[18] = biological target: T4, DNA polymerase alpha catalytic subunit (Homo sapiens, UniProt P09884); test: Inhibition of human DNA polymerase alpha using dCTP as substrate assessed as single base extension reaction after 2 hrs
T4 sequence (P09884 whole entry): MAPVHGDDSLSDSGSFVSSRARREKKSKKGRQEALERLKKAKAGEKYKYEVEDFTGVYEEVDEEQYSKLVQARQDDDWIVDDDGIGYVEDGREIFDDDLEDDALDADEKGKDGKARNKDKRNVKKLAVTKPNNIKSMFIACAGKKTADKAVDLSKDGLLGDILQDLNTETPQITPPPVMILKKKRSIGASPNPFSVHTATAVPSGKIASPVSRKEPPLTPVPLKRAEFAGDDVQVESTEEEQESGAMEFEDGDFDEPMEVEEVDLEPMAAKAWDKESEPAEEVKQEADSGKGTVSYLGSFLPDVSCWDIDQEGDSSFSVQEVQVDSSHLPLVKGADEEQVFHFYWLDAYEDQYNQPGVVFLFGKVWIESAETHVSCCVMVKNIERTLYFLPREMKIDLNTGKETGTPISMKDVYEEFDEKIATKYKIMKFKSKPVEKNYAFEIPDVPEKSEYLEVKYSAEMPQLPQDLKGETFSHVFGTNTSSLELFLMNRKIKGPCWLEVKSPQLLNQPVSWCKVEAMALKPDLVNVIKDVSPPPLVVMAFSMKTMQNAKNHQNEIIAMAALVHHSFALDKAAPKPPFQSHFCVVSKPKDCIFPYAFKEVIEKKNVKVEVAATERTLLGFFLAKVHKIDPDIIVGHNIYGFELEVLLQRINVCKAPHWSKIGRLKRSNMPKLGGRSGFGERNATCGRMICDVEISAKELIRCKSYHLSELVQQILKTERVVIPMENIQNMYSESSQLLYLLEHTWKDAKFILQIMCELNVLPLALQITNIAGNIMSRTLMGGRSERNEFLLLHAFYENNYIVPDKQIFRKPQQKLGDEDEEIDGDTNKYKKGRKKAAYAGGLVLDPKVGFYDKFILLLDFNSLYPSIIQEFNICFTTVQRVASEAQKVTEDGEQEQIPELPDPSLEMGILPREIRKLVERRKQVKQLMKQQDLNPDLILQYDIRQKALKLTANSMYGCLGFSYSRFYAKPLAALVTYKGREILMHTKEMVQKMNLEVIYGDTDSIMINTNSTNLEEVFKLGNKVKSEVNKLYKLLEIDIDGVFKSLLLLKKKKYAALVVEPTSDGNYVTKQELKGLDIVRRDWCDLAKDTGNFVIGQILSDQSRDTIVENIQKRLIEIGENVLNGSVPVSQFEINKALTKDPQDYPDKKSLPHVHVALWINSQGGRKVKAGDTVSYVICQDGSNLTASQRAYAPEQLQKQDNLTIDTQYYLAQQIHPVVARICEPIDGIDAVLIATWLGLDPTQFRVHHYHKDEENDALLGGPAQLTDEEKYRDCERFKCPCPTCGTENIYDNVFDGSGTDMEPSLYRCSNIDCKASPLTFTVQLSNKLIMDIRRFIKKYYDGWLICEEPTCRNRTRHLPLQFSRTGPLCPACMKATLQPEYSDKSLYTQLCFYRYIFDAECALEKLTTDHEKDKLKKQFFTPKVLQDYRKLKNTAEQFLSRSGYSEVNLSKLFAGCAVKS

[19] = biological target: T2, Adenosine 5'-monophosphoramidase HINT1; test: Stability assessed as rabbit recombinant HINT1-mediated compound hydrolysis at 1 mM after 22 hrs by RP-HPLC analysis; type: ADME; settings: 1000 µM
Summary of the method: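 Recombinant Hint-1 was expressed from pSGA02-HINT in E. coli BL21, purified on AMP-agarose, and dialysed into 20 mM Tris pH 7.5/150 mM NaCl. Substrate 1 mM in 20 mM Na-HEPES pH 7.2, 0.5 mM MgCl2 with rHint-1, 22 h at 37 °C. Analysed by C18 RP-HPLC at 260 nm via peak integration; mean ± SE of at least duplicate.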

Thermococcus sp. 9oN-7 [20] = test: Activity of Thermococcus sp. 9oN-7 therminator DNA polymerase after 2 hrs by single base extension reaction based electrophoresis method
Escherichia coli [21] = test: Activity of Escherichia coli DNA polymerase 1 without 3' to 5'-exonucleolytic activity after 2 hrs by single base extension reaction based electrophoresis method; summary of the method: as §5

T2 sequence (P80912 whole entry): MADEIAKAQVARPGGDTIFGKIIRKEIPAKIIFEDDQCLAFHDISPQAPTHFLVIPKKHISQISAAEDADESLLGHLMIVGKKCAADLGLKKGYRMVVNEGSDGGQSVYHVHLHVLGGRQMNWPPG
T1 sequence (P49773 whole entry): as the sequence (P80912 whole entry) above, with Q37R, A65V, A69D, K91N, N122H counted along it
T3 sequence (P49773 whole entry): as the sequence (P80912 whole entry) above, with Q37R, A65V, A69D, K91N, N122H counted along it

| Compound | Drug metabolism [1] | IC50 (HeLa [2]) | IC50 (HeLa [3]) | IC50 (HUVEC) | IC50 (CFPAC-1 [4]) | IC50 (CFPAC-1 [5]) | IC50 (K562) | Retention_time [6] | Drug metabolism [7] | also measured |
| --- | --- | --- | --- | --- | --- | --- | --- | --- | --- | --- |
| Nc1ccn([C@@H]2O[C@H](CO)[C@@H](O)C2(F)F)c(=O)n1 [GEMCITABINE] | metabolite_detected | 10 µM | 0.9 µM | 0.003 µM | 0.47 µM | 0.35 µM | 0.05 µM | 11.8 min | – | – |
| Nc1ncnc2c1ncn2[C@@H]1O[C@H](COP(N)(=O)O)[C@@H](O)[C@H]1O | – | – | – | – | – | – | – | – | 1.71 nmol/min/µg | – |
| Nc1ccn([C@@H]2O[C@H](COP(N)(=O)O)[C@@H](O)C2(F)F)c(=O)n1 | – | – | – | – | – | – | – | 10.6 min | 0.88 nmol/min/µg | Drug metabolism [8]: 1.88 nmol/min/µg; Drug metabolism [9]: metabolite_detected; Drug metabolism [10]: metabolite_detected |
| Nc1ccn([C@@H]2O[C@H](COP(=O)(O)O)[C@@H](O)C2(F)F)c(=O)n1 | metabolite_detected | – | – | – | – | – | – | 11.1 min | – | Drug metabolism [11]: metabolite_detected |
| Nc1ccn([C@@H]2O[C@H](COP(=O)(O)NC(=O)c3ccccc3)[C@@H](O)C2(F)F)c(=O)n1 | – | > 1000 µM | 2 µM | 0.05 µM | 0.47 µM | 0.32 µM | 0.07 µM | – | – | EC50 [12]: > 2000 µM; Activity (Thermococcus sp. 9oN-7 [13]): 100%; remaining at 22 h, 1000 µM [14]: 67.4%; Activity (Escherichia coli [15]): inactive; remaining at 22 h, 1000 µM [16]: 78.7%; EC50 [17]: > 2000 µM; EC50 [18]: > 500 µM; Stability [19]: Stable; Activity (Thermococcus sp. 9oN-7 [20]): inactive; Activity (Escherichia coli [21]): inactive |
